Experimental findings from ChEMBL document CHEMBL4359873, “Benzothienoquinazolinones as new multi-target scaffolds: Dual inhibition of human Topoisomerase I and tubulin polymerization” (Eur J Med Chem, 2019) are described below.

Active and inactive are the calls of the source. No cut-off for these calls is given here. A value given as a limit tells only on which side of the number the result lay.

Test [1] addresses T1, Tubulin (Bos taurus) (UniProt Q6B856+Q862L2+Q862F3). In words: Inhibition of bovine tubulin at 10 uM assessed as tubulin heterodimers assembly to form microtubule by measuring OD at 350nm in presence of GTP measured every 30 secs for 90 mins by turbidimetric assay. It is filed as protein assay. In outline: (§1)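 Kit-based assay: 60 µM tubulin in 1x PB-GTP with compound at 10 µM final (DMSO vehicle control), 37 °C, 10 s shaking before each reading. Turbidity read at 350 nm every 30 s for 90 min. Paclitaxel and Vinblastine at 10 µM final as stabilizing and destabilizing references.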

In test [2] the test system is MCF7. In words: Antiproliferative activity against ER-alpha positive human MCF7 cells assessed as reduction in cell viability after 72 hrs by MTT assay. It is filed as functional, cell-based. The settings on record: MCF7, 72 h. An outline of the steps:
(§2)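 Cells seeded, grown 24 h in full medium, then serum-starved 24 h before compound exposure. Six concentrations (0.1, 1, 10, 20, 40, 100 µM) tested in triplicate; MTT absorbance read at 570 nm; results as % of basal, IC50 calculated. Means ± standard deviations. MCF-7 in DMEM-F12 with 5% NCS, MDA-MB-231 with 5% FBS, MCF-10A with 5% horse serum plus hEGF, insulin, hydrocortisone, cholera enterotoxin; 37 °C, 5% CO2.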
On the technique in general: Tetrazolium assays rely on reduction of a dye to a coloured formazan, in cell work by metabolically active cells.

Test [3] concerns MCF-10A. In words: Cytotoxicity against human MCF10A cells assessed as reduction in cell viability after 72 hrs by MTT assay. It is filed as cell-based. An outline of the steps:
as §2

In test [4] the target is DNA topoisomerase 2-alpha (Homo sapiens) (UniProt P11388). Put plainly: Inhibition of human topoisomerase 2 mediated decatenation up to 100 uM using kinetoplast DNA as susbtrate after 1 hr by ethidium bromide staining based agarose gel electrophoresis.
For test [5], the target named is T2, DNA topoisomerase 1 (Homo sapiens) (UniProt P11387).
T2 sequence (whole entry): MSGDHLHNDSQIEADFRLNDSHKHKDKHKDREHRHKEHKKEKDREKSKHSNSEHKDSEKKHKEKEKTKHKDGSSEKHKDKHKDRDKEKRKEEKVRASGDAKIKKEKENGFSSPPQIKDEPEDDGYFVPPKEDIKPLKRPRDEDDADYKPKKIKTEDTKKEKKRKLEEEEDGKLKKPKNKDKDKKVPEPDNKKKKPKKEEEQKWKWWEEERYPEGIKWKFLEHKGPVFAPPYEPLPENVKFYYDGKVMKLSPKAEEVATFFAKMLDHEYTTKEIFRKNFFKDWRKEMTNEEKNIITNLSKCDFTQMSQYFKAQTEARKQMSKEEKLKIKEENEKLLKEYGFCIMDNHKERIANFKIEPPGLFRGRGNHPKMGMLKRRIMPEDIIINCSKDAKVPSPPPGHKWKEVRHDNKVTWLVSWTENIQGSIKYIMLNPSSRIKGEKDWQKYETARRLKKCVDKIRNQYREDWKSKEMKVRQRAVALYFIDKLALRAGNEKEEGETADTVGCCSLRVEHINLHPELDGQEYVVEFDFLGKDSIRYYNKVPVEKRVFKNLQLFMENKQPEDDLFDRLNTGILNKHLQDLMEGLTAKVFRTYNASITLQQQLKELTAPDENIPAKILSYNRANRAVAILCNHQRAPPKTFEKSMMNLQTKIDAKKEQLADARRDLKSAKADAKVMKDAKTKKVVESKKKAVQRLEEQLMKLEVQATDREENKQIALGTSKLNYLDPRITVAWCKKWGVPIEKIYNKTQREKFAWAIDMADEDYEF
Put plainly: Inhibition of recombinant human topoisomerase 1 mediated DNA relaxation assessed as uncleaved plasmid DNA at 50 uM using supercoiled pHOT1 plasmid as substrate after 1 hr by ethidium bromide staining based agarose gel electrophoresis. In outline:
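Relaxation in 20 µL: 0.25 µg supercoiled pHOT1 in TE buffer, 2 units recombinant hTopo I, compound at 50 µM final, 1 h at 37 °C. Run on 1% agarose in 1x TAE without EB, then stained 30 min with EB (0.5 µg/mL), washed 15 min in water, viewed under UV. Three repeats.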

In test [6] the target is T1, Tubulin (Bos taurus). In words: Inhibition of bovine tubulin assessed as decrease in tubulin polymerization gradually followed by steady state decrease measured after 15 mins by turbidimetric assay. Format: protein assay. In outline:
as §1

Test [7] deals with MDA-MB-231. Put plainly: Antiproliferative activity against triple negative human MDA-MB-231 cells assessed as reduction in cell viability after 72 hrs by MTT assay. Format: functional, cell-based. The settings on record: MDA-MB-231, 72 h. In outline: as §2
The target in test [8] is DNA topoisomerase 2-alpha (Homo sapiens) (UniProt P11388). Put plainly: Inhibition of human topoisomerase 2 mediated decatenation at 50 uM using kinetoplast DNA as susbtrate after 1 hr by ethidium bromide staining based agarose gel electrophoresis. An outline of the steps:
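Decatenation in 20 µL with 0.2 µg kinetoplast DNA and 3 units hTopo II; compounds at 50 µM, 1 h at 37 °C.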

For test [9], the target named is T1, Tubulin (Bos taurus). In words: Inhibition of bovine tubulin assessed as decrease in tubulin polymerization gradually followed by steady state decrease measured after 30 mins by turbidimetric assay. It is filed as protein assay. An outline of the steps:
as §1

Sequence of DNA topoisomerase 2-alpha (Homo sapiens) (P11388 whole entry): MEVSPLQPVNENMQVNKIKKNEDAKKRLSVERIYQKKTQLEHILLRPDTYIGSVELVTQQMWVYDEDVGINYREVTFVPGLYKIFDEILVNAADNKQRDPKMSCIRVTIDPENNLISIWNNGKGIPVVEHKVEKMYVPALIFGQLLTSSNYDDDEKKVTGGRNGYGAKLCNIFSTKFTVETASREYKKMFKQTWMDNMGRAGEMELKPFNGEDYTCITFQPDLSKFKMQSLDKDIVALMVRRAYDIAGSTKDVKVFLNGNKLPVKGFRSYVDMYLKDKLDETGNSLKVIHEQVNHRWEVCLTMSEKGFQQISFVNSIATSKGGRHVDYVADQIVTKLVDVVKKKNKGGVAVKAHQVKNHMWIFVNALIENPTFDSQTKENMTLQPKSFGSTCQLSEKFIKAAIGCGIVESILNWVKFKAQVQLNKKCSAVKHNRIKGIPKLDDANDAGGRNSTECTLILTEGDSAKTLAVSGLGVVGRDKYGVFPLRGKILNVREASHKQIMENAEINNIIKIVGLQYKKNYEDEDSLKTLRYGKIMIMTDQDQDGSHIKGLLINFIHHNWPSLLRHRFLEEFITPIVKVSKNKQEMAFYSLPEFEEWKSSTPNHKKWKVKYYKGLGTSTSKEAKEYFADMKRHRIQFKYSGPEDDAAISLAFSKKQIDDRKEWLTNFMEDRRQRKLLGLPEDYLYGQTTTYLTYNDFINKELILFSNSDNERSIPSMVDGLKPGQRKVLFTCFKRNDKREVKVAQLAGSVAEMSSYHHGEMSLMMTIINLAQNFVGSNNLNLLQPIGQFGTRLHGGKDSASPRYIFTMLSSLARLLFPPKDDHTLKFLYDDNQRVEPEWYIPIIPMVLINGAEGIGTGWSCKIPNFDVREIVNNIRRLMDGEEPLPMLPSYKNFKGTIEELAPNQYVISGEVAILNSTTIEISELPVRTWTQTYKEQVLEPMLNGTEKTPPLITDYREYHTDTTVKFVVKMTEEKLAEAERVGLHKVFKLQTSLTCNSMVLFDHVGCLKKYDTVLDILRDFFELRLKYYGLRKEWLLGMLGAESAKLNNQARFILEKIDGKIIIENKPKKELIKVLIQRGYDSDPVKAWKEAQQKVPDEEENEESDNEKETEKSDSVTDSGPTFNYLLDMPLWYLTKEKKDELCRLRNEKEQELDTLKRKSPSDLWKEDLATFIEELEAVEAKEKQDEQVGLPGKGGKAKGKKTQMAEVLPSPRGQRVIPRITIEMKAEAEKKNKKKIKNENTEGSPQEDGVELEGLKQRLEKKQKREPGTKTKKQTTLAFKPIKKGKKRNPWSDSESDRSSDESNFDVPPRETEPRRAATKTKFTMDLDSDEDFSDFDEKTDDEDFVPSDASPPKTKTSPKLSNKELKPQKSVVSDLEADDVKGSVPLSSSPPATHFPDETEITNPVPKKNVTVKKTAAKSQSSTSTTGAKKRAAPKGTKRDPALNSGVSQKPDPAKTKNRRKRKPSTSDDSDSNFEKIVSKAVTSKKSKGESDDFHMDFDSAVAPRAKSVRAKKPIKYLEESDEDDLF

Consider `CC(=O)O[C@H]1C(=O)[C@@]2(C)[C@H]([C@H](OC(=O)c3ccccc3)[C@]3(O)C[C@H](OC(=O)[C@H](O)[C@@H](NC(=O)c4ccccc4)c4ccccc4)C(C)=C1C3(C)C)[C@]1(OC(C)=O)CO[C@@H]1C[C@@H]2O`, for which the OD in test [1] is 0.52.
Turning to `CC[C@]1(O)C[C@@H]2CN(CCc3c([nH]c4ccccc34)[C@@](C(=O)OC)(c3cc4c(cc3OC)N(C)[C@H]3[C@@](O)(C(=O)OC)[C@H](OC(C)=O)[C@]5(CC)C=CCN6CC[C@]43[C@@H]65)C2)C1` [VINBLASTINE], the IC50 in [2] amounted to 15 µM; in [3] it was 25.9 µM. In addition, in test [1], the OD was 0.2.
Consider `CCCNc1nc2ccc3c4ccccc4sc3c2c(=O)[nH]1`, for which the inhibition entry in test [4] and in test [8] was “inactive” in each case. Besides, the inhibition entry in test [5] and in [6] was “Active” throughout. For the same compound, the results for the IC50 in test [2], in test [3] and in [7] were 40.7 µM, over 100 µM and 3.88 µM, respectively. Also, the OD in test [1] was 0.24.
`CCCCCN(CCCCC)c1nc2ccc3c4ccccc4sc3c2c(=O)[nH]1`: the figures for the IC50 in test [2], in [3] and in test [7] were 75.2 µM, over 100 µM and 42.4 µM, respectively.
For `O=c1[nH]c(N2CCOCC2)nc2ccc3c4ccccc4sc3c12`, in that order: 21.2 µM, over 100 µM and 9.43 µM.
As for `Cc1c2ccncc2c(C)c2c1[nH]c1ccccc12` [ELLIPTECINE], the inhibition entry in test [5] is “Active”. Moreover, the concentration for half-maximal inhibition (IC50) was determined as 1.2 µM in test [3] and 1.85 µM in test [7].
Take `O=c1[nH]c(NC2CCCC2)nc2ccc3c4ccccc4sc3c12`: the IC50 in test [2] is 45.6 µM; in test [3] it was over 100 µM; in test [7], 5.59 µM.
For `CCCCNc1nc2ccc3c4ccccc4sc3c2c(=O)[nH]1`, in that order: 74.5 µM, over 100 µM and 38.9 µM.
In the case of `CCCN(CCC)c1nc2ccc3c4ccccc4sc3c2c(=O)[nH]1`, the inhibition result in [4] and in test [8] was “inactive” each time. In addition, the IC50 is 42 µM in test [2], over 100 µM in test [3] and 4.69 µM in test [7]. Further, the OD in test [1] stood at 0.26. The inhibition entry in test [9] is “Active”.

By IC50 is commonly meant the concentration at which inhibition is half-maximal.
